Results as given in ChEMBL document CHEMBL1124485, “6-Alkyl-N,N-disubstituted-2-pyridinamines as anticonvulsant agents” (1989).
Where “and” joins values, the source holds several entries; their conditions need not be identical. Identical values can stand only once.

Tests used:
Assay type in all cases: functional
Mus musculus [1] = test: Effective dose against convulsions induced by clonic pentylenetetrazole after intraperitoneal administration in experiment 2; conditions: ip
In short: (§1)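 Male CF-1 mice (25-35 g) dosed ip. Pentylenetetrazol 85 mg/kg in 0.9% NaCl was given sc at the dorsal neck, and mice were observed 30 min. An anticonvulsant effect was prevention of all clonic seizures (≥5 s forelimb clonus). ED50 was obtained by quantal probit analysis; NINCDS testing used 30% polyethylene glycol vehicle.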

Mus musculus [2] = test: Effective dose required for the inhibition of spontaneous locomotion after intraperitoneal administration in experiment 1; conditions: ip
Mus musculus [3] = test: Effective dose required to inhibit ataxia after intraperitoneal administration in experiment 2; conditions: ip
In short: (§2)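 Ataxia in mice after ip dosing: in-house, falling from an inverted wire mesh screen (Swiss-Webster mice); in NINCDS studies, falling from a rotating rod (CF-1 mice, 30% polyethylene glycol vehicle). ED50 was obtained by quantal probit analysis.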

[4] = Protective index, ratio of ED50 ataxia and ED50 MES
In short: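 Protective index is the ratio of the ataxia ED50 to the maximal electroshock ED50. Both were ip in mice and derived by quantal probit analysis.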

Mus musculus [5] = test: Effective dose required to inhibit ataxia after intraperitoneal administration in experiment 1; conditions: ip; in short: as §2
Mus musculus [6] = test: Effective dose against convulsions induced by maximal electroshock (MES) after intraperitoneal administration in experiment 2; conditions: ip
In short: (§3)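 Mice dosed ip and challenged by maximal electroshock, scoring protection from seizures; N = 10 mice per time-course point. ED50 was obtained by quantal probit analysis. Swiss-Webster mice were used in-house; CF-1 mice were used in NINCDS testing, where drug was in 30% polyethylene glycol at 10 mL/kg.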

Mus musculus [7] = test: Effective dose against convulsions induced by maximal electroshock (MES) after intraperitoneal administration in experiment 1; conditions: ip; in short: as §3
Mus musculus [8] = test: Effective dose against convulsions induced by clonic pentylenetetrazole after intraperitoneal administration in experiment 1; conditions: ip; in short: as §1
Mus musculus [9] = test: Lowest dose level at which mice fell off inverted screen during testing 120 min after intraperitoneal dosage
In short: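 Male Swiss-Webster mice (22-32 g), N = 5 per dose, given 10, 30, 100, 300 mg/kg ip. Tested 120 min after dosing on an inverted wire mesh screen. Value is the lowest dose level at which two or more mice fell off.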

Mus musculus [10] = test: Minimum effective dose at which mice were protected against tonic-extension produced by maximal electroshock during testing 120 min after intraperitoneal dosage; conditions: ip, 2 h, read-out: MED
In short: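 Male Swiss-Webster mice (22-32 g), N = 5 per dose; dosed ip at 10, 30, 100, 300 mg/kg. Tested 120 min after dosing for protection against tonic extension from maximal electroshock. Value is the dose level at which two or more mice were protected.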

NC(=O)N1c2ccccc2C=Cc2ccccc21 [CARBAMAZEPINE]
ED50 (Mus musculus [1]): > 100 mg/kg | ED50 (Mus musculus [2]): 50 mg/kg | ED50 (Mus musculus [3]): 72 mg/kg | Ratio [4]: 8.2 | ED50 (Mus musculus [5]): 41 mg/kg | ED50 (Mus musculus [6]): 8.8 mg/kg | ED50 (Mus musculus [7]): 9.8 mg/kg | ED50 (Mus musculus [8]): > 100 mg/kg

CCCCCCc1cccc(N2CCNCC2)n1
ED50 (Mus musculus [1]): > 100 mg/kg | ED50 (Mus musculus [2]): 20 mg/kg | ED50 (Mus musculus [3]): 46 mg/kg | Ratio [4]: 3 and 2.9 | MTC (Mus musculus [9]): 100 mg/kg | ED50 (Mus musculus [5]): 22 mg/kg | ED50 (Mus musculus [6]): 16 mg/kg | ED50 (Mus musculus [7]): 7.3 mg/kg | minimal effective dose (Mus musculus [10]): 10 mg/kg

CCCCCc1cccc(N2CCNCC2)n1
MTC (Mus musculus [9]): 30 mg/kg | minimal effective dose (Mus musculus [10]): 10 mg/kg

CCCCSc1cccc(N2CCNCC2)n1
MTC (Mus musculus [9]): 100 mg/kg | minimal effective dose (Mus musculus [10]): 100 mg/kg

O=C1NC(=O)C(c2ccccc2)(c2ccccc2)N1 [PHENYTOIN]
ED50 (Mus musculus [1]): > 100 mg/kg | ED50 (Mus musculus [2]): > 65 mg/kg | ED50 (Mus musculus [3]): 65 mg/kg | ED50 (Mus musculus [5]): 82 mg/kg | ED50 (Mus musculus [7]): 8 mg/kg

CCCCCCCc1cccc(N2CCN(C)CC2)n1.Cl
MTC (Mus musculus [9]): 300 mg/kg | minimal effective dose (Mus musculus [10]): 30 mg/kg

c1ccc(CCc2cccc(N3CCNCC3)n2)cc1
MTC (Mus musculus [9]): 100 mg/kg | minimal effective dose (Mus musculus [10]): > 300 mg/kg

CCCCCCCCCc1cccc(N2CCNCC2)n1
ED50 (Mus musculus [1]): > 100 mg/kg | ED50 (Mus musculus [2]): 26 mg/kg | ED50 (Mus musculus [3]): 42 mg/kg | Ratio [4]: 5.4 | MTC (Mus musculus [9]): 30 mg/kg | ED50 (Mus musculus [5]): 30 mg/kg | ED50 (Mus musculus [6]): 7.8 mg/kg | ED50 (Mus musculus [7]): 5.6 mg/kg | minimal effective dose (Mus musculus [10]): 10 mg/kg

CC(C)c1cccc(N2CCNCC2)n1.Cl.Cl
MTC (Mus musculus [9]): 30 mg/kg | minimal effective dose (Mus musculus [10]): > 300 mg/kg

CCCCCCCc1ccnc(N2CCNCC2)c1
MTC (Mus musculus [9]): 100 mg/kg | minimal effective dose (Mus musculus [10]): 30 mg/kg

CCCCCCCCc1cccc(N2CCNCC2)n1
MTC (Mus musculus [9]): 30 mg/kg | minimal effective dose (Mus musculus [10]): 10 mg/kg

CC(C)(C)c1cccc(N2CCNCC2)n1.Cl
MTC (Mus musculus [9]): 30 mg/kg | minimal effective dose (Mus musculus [10]): > 300 mg/kg

Cl.c1cc(CC2CCCCC2)nc(N2CCNCC2)c1
MTC (Mus musculus [9]): 100 mg/kg | minimal effective dose (Mus musculus [10]): 100 mg/kg

CCCCCCCc1cccc(N2CCCNCC2)n1
MTC (Mus musculus [9]): 100 mg/kg | minimal effective dose (Mus musculus [10]): 30 mg/kg

CCCCCCCc1cccc(N2CCCCC2)n1
MTC (Mus musculus [9]): >300 mg/kg | minimal effective dose (Mus musculus [10]): > 300 mg/kg

CCCCCCCCCCc1cccc(N2CCNCC2)n1
MTC (Mus musculus [9]): 100 mg/kg | minimal effective dose (Mus musculus [10]): 30 mg/kg

CCCCc1cccc(N2CCNCC2)n1
MTC (Mus musculus [9]): 10 mg/kg | minimal effective dose (Mus musculus [10]): 30 mg/kg

CCCCCCCc1cccc(N2CCNCC2)n1
ED50 (Mus musculus [1]): 21 mg/kg | ED50 (Mus musculus [2]): 13 mg/kg | ED50 (Mus musculus [3]): 29 mg/kg | Ratio [4]: 5.1 and 4.5 | MTC (Mus musculus [9]): 100 mg/kg | ED50 (Mus musculus [5]): 45 mg/kg | ED50 (Mus musculus [6]): 6.4 mg/kg | ED50 (Mus musculus [7]): 8.8 mg/kg | minimal effective dose (Mus musculus [10]): 10 mg/kg

CCCc1cccc(N2CCNCC2)n1.Cl
MTC (Mus musculus [9]): 3 mg/kg | minimal effective dose (Mus musculus [10]): 10 mg/kg

Cc1cccc(N2CCNCC2)n1.Cl.Cl
MTC (Mus musculus [9]): 30 mg/kg | minimal effective dose (Mus musculus [10]): > 300 mg/kg

CCCCCCCc1cccc(N2CCOCC2)n1
MTC (Mus musculus [9]): >300 mg/kg | minimal effective dose (Mus musculus [10]): 300 mg/kg

CCCCCCC(CCCCCC)c1cccc(N2CCNCC2)n1
MTC (Mus musculus [9]): 100 mg/kg | minimal effective dose (Mus musculus [10]): > 300 mg/kg
